From ChEMBL document CHEMBL3272049, “Estrogen potentiating activity of two spiro compounds having approximately similar molecular dimensions to stilbestrol” (1977)

Legend:
Assay type in all cases: functional
Conditions in all cases: route intraperitoneal
[1] = test system: Mus musculus; assay: Estrogenic activity in albino CFLP-ICI strain 1 mouse assessed as change in uterus weight at 0.1 mg/kg, ip qd for three consecutive days measured 24 hrs post last dose (reference value: 6.9 +/- 0.7 mg)
[2] = test system: Mus musculus; assay: Potentiation of stilbesterol-induced estrogenic activity in albino CFLP-ICI strain 1 mouse assessed as change in uterus weight at 0.1 mg/kg, ip qd for three consecutive days measured 24 hrs post last dose relative to control
How it was run: (§1)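 Mice received stilbestrol 0.01 mg/kg together with graded doses of spiro derivative, both in arachis oil, ip once daily at 10.00 h for three consecutive days; comparison group got stilbestrol alone. Killed by cervical dislocation 24 h after final dose. Uteri dissected free of fat, blotted and weighed. Uterine ratio = uterine weight (mg)/body weight (g) × 100; mean ± SE.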

[3] = test system: Mus musculus; assay: Potentiation of stilbesterol-induced estrogenic activity in albino CFLP-ICI strain 1 mouse assessed as uterine ratio at 0.001 mg/kg, ip qd for three consecutive days measured 24 hrs post last dose relative to body weight; how it was run: as §1
[4] = test system: Mus musculus; assay: Potentiation of stilbesterol-induced estrogenic activity in albino CFLP-ICI strain 1 mouse assessed as change in uterus weight at 10 mg/kg, ip qd for three consecutive days measured 24 hrs post last dose relative to control; how it was run: as §1
[5] = test system: Mus musculus; assay: Potentiation of stilbesterol-induced estrogenic activity in albino CFLP-ICI strain 1 mouse assessed as change in uterus weight at 0.001 mg/kg, ip qd for three consecutive days measured 24 hrs post last dose relative to control; how it was run: as §1
[6] = test system: Mus musculus; assay: Estrogenic activity in albino CFLP-ICI strain 1 mouse assessed as uterine ratio at 0.1 mg/kg, ip qd for three consecutive days measured 24 hrs post last dose relative to body weight
[7] = test system: Mus musculus; assay: Estrogenic activity in albino CFLP-ICI strain 1 mouse assessed as change in uterus weight at 10 mg/kg, ip qd for three consecutive days measured 24 hrs post last dose (reference value: 6.9 +/- 0.7 mg)
[8] = test system: Mus musculus; assay: Potentiation of stilbesterol-induced estrogenic activity in albino CFLP-ICI strain 1 mouse assessed as uterine ratio at 10 mg/kg, ip qd for three consecutive days measured 24 hrs post last dose relative to body weight; how it was run: as §1
[9] = test system: Mus musculus; assay: Estrogenic activity in albino CFLP-ICI strain 1 mouse assessed as uterine ratio at 10 mg/kg, ip qd for three consecutive days measured 24 hrs post last dose relative to body weight
[10] = test system: Mus musculus; assay: Potentiation of stilbesterol-induced estrogenic activity in albino CFLP-ICI strain 1 mouse assessed as uterine ratio at 0.01 mg/kg, ip qd for three consecutive days measured 24 hrs post last dose relative to body weight; how it was run: as §1
[11] = test system: Mus musculus; assay: Potentiation of stilbesterol-induced estrogenic activity in albino CFLP-ICI strain 1 mouse assessed as change in uterus weight at 0.01 mg/kg, ip qd for three consecutive days measured 24 hrs post last dose relative to control; how it was run: as §1
[12] = test system: Mus musculus; assay: Potentiation of stilbesterol-induced estrogenic activity in albino CFLP-ICI strain 1 mouse assessed as uterine ratio at 0.1 mg/kg, ip qd for three consecutive days measured 24 hrs post last dose relative to body weight; how it was run: as §1
[13] = test system: Mus musculus; assay: Estrogenic activity in albino CFLP-ICI strain 1 mouse assessed as change in uterus weight at 0.01 mg/kg, ip qd for three consecutive days measured 24 hrs post last dose (reference value: 6.9 +/- 0.7 mg)
[14] = test system: Mus musculus; assay: Estrogenic activity in albino CFLP-ICI strain 1 mouse assessed as uterine ratio at 0.01 mg/kg, ip qd for three consecutive days measured 24 hrs post last dose relative to body weight

Row | Structure (SMILES) | Activity [1] | Activity [2] | Ratio [3] | Activity [4] | Activity [5] | Ratio [6] | Activity [7] | Ratio [8] | Ratio [9] | Ratio [10] | Activity [11] | Ratio [12] | Activity [13] | Ratio [14]
1 | O=C1CCC2(CC1)CCc1ccccc1C2=O | 10 mg | 30.7 mg | 306 | 36.5 mg | 29.9 mg | 78 | 6.9 mg | 293 | 64 | 377 | 37.1 mg | 293 |  | 
2 | OC1CCC2(CC1)Cc1ccccc1C2O (configuration not stated) | 7.4 mg |  |  | 29.2 mg |  | 80 | 9.7 mg | 247 | 86 | 225 | 24.5 mg |  |  | 
3 | CC/C(=C(/CC)c1ccc(O)cc1)c1ccc(O)cc1 [DIETHYLSTILBESTROL] |  |  |  |  |  |  |  |  |  |  |  |  | 17.5 mg | 167
